ChEMBL document CHEMBL3227929, “Synthesis and evaluation for diuretic activity of 1-substituted 6-chloro-5-sulfamylindolines” (1979)

Key:
Type in all cases: functional
[1] = test system: Rattus norvegicus; experiment: Diuretic activity in Wistar rat assessed as volume of excreted urine at 50 mg/kg, po measured after 0 to 5 hrs relative to urea-treated control
In short: (§1)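 Female Wistar rats (150-200 g), groups of six, fasted 16 h, dosed orally at 50 mg/kg in 1% saline (15 mL/kg). Housed singly in metabolic cages with water ad libitum. Urine collected 0-5 h and 5-24 h. Na+ and K+ measured by flame photometry as mean mequiv, volume as mean mL. Each expressed as a ratio to a urea group (1000 mg/kg) run alongside vehicle control.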

[2] = test system: Rattus norvegicus; experiment: Diuretic activity in Wistar rat assessed as sodium level in excreted urine at 50 mg/kg, po measured after 0 to 5 hrs by flame photometric analysis relative to urea-treated control; in short: as §1
[3] = test system: Rattus norvegicus; experiment: Diuretic activity in Wistar rat assessed as potassium level in excreted urine at 50 mg/kg, po measured after 0 to 5 hrs by flame photometric analysis relative to urea-treated control; in short: as §1
[4] = test system: Rattus norvegicus; experiment: Diuretic activity in Wistar rat assessed as volume of excreted urine at 50 mg/kg, po measured after 5 to 24 hrs relative to urea-treated control; in short: as §1
[5] = test system: Rattus norvegicus; experiment: Diuretic activity in Wistar rat assessed as sodium level in excreted urine at 50 mg/kg, po measured after 5 to 24 hrs by flame photometric analysis relative to urea-treated control; in short: as §1
[6] = test system: Rattus norvegicus; experiment: Diuretic activity in Wistar rat assessed as potassium level in excreted urine at 50 mg/kg, po measured after 5 to 24 hrs by flame photometric analysis relative to urea-treated control; in short: as §1

Row | SMILES | Ratio [1] | Ratio [2] | Ratio [3] | Ratio [4] | Ratio [5] | Ratio [6]
1 | CC(=O)N1CCc2cc(S(N)(=O)=O)c(Cl)cc21 | 0.53 | 0.63 | 0.53 | 0.72 | 1.09 | 1.1
2 | Cl.NS(=O)(=O)c1cc2c(cc1Cl)NCC2 | 0.62 | 0.95 | 0.76 | 0.94 | 1.02 | 0.83
3 | NS(=O)(=O)c1cc2c(cc1Cl)N(C(=O)c1ccco1)CC2 | 0.31 | 0.46 | 0.38 | 0.87 | 1.2 | 1.23
4 | NS(=O)(=O)c1cc2c(cc1Cl)N(C(=O)c1ccccc1)CC2 | 0.83 | 0.79 | 0.41 | 0.85 | 1.08 | 1.1
5 | CCCC(=O)N1CCc2cc(S(N)(=O)=O)c(Cl)cc21 | 0.54 | 1.04 | 0.53 | 0.96 | 1.3 | 1.17
6 | NS(=O)(=O)c1cc2c(cc1Cl)N(Cc1ccco1)CC2 | 0.15 | 0.29 | 0.24 | 1 | 1.09 | 1.29
7 | NS(=O)(=O)c1cc2c(cc1Cl)N(Cc1ccccc1)CC2 | 0.77 | 1 | 0.73 | 1.8 | 1.3 | 1.2
8 | CCCCN1CCc2cc(S(N)(=O)=O)c(Cl)cc21 | 0.7 | 0.98 | 0.78 | 0.9 | 1.15 | 1.06
9 | NS(=O)(=O)c1cc(C(=O)NN2CCc3cc(S(N)(=O)=O)c(Cl)cc32)ccc1Cl | 0.99 | 1.47 | 1.09 | 1.26 | 1.24 | 1.18
10 | NS(=O)(=O)c1cc2c(cc1Cl)N=CNS2(=O)=O [CHLOROTHIAZIDE] | 1.3 | 1.9 | 1.5 | 1 | 1.1 | 1
11 | NS(=O)(=O)c1cc(C(=O)O)c(NCc2ccco2)cc1Cl [FUROSEMIDE] | 2.75 | 9.63 | 1.12 | 1.08 | 0.96 | 1.31
